Test results published in ChEMBL document CHEMBL1153564 (Antimicrob Agents Chemother, 2008).
In brackets after ≈: the same amount, converted by molar mass. Activity calls are given as the source filed them. The rule behind the calls is not given here. Starred links: 1 amine or outer side, 2 acyl side, 3 side chain; linkers in the order of their positions; H or OH if unused. Positions of bridges follow the written chain, without caps; N, C: chain ends. Non-standard residues stand in square brackets, D forms with d. Residues, ends and D or L forms follow the SMILES beside them. *: point of attachment. pTerphenylCO(4''-OnC5H11) = CCCCCOc1ccc(-c2ccc(-c3ccc(C(=O)*)cc3)cc2)cc1; Orn(4R-OH,5R-OH) = O=C([C@H](C[C@@H](O)[C@@H](O)N[*:3])N[*:1])[*:2]; hTyr(3S-OH,4S-OH) = N[C@H](C(=O)O)[C@H](O)[C@@H](O)c1ccc(O)cc1; Pro(3S-OH,4S-Me) = C[C@H]1CN[C@H](C(=O)O)[C@H]1O; Hyp = O=C(O)[C@@H]1C[C@@H](O)CN1

What was measured:
Candida albicans [1] = assay: Antifungal activity against Candida albicans K-1 infected in neutropenic ICR/Swiss mouse candidiasis model assessed as reduction of […] in kidney at 5 mg/kg, ip administered 2 hrs postinfection as single dose measured within 1 to 4 hrs post dosing by time-kill assay; assay type: functional, organism-based; parameters: dose 5 mg/kg
In short: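 Single ip dose (20, 5 or 1.25 mg/kg) given 2 h after iv infection of neutropenic mice with K-1. Three treated and three control mice were sampled at intervals over 96 h for kidney CFU. PAFE is the time for treated burden to rise 1 log10 after serum levels fall below MIC, minus the same time in controls. Free drug was taken as 1%.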

Mus musculus = assay: Cmax in serum of neutropenic ICR/Swiss mouse candidiasis model at 20 mg/kg, ip up to 4 hrs by reverse-phase high-pressure liquid chromatography; assay type: ADME, organism-based; parameters: dose 20 mg/kg, route intraperitoneal; details: in vivo
In short: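 Infected neutropenic ICR/Swiss mice given single ip doses (5, 20 or 80 mg/kg; 0.2 ml); serum from three isoflurane-anaesthetised mice at 1, 4, 8, 12, 24 and 48 h, stored at −80°C, assayed by reverse-phase HPLC with fluorescence detection, loratadine internal standard, linear 10–50,000 ng/ml. Noncompartmental analysis; half-life by nonlinear least squares.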

Nakaseomyces glabratus [2] = assay: Antifungal activity against Candida glabrata 5376 infected in neutropenic ICR/Swiss mouse candidiasis model assessed as reduction of […] in kidney at 5 mg/kg, ip administered 2 hrs postinfection as single dose measured within 1 to 4 hrs post dosing by time-kill assay; assay type: functional, organism-based; parameters: dose 5 mg/kg
In short: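 Neutropenic mice were infected i.v. and 2 h later given a single i.p. dose (1.25, 5 or 20 mg/kg). Groups of three treated and three control mice were killed at intervals over 96 h, and kidney CFU were counted on SDA (limit 100 CFU/ml). The post-antifungal effect is t − c: the time for a 1 log10 CFU/kidney increase once serum levels fall below the MIC in treated mice, minus the same time in controls.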

Nakaseomyces glabratus [3] = assay: Antifungal activity against Candida glabrata 5376 infected in neutropenic ICR/Swiss mouse candidiasis model assessed as dose required for 1-log10 reduction in […] per kidney administered intraperitoneally once every 96 hrs measured per 96 hrs; assay type: functional
In short: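 Neutropenic ICR/Swiss mice infected i.v. with the strain; therapy began 2 h later. Total doses of 1.25–320 mg/kg/96 h were given i.p. as 1, 2, 4 or 6 doses (q96h, q48h, q24h, q16h), three mice per regimen. Kidney CFU were counted after 4 days. Effect is the change from untreated controls at the end of therapy.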

Nakaseomyces glabratus [4] = assay: Antifungal activity against Candida glabrata 5376 infected in neutropenic ICR/Swiss mouse candidiasis model assessed as dose required to maintain […] of 3.71 +/- 0.21 log10CFU per kidney administered intraperitoneally once every 96 hrs measured per 96 hrs
Nakaseomyces glabratus [5] = assay: Antifungal activity against Candida glabrata 35315 assessed as partial growth inhibition after 24 hrs by CLSI end point method; assay type: functional; details: Nakaseomyces glabratus, 35315, 24 h
In short: (§1)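 Two end points were read against the drug-free control well: partial growth inhibition (the CLSI end point) and complete inhibition. Run in duplicate on four separate occasions; the value is the mean. Drug stock was made in DMSO and diluted in 0.9% NaCl.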

Candida albicans [6] = assay: Antifungal activity against Candida albicans 98-17 infected in neutropenic ICR/Swiss mouse candidiasis model assessed as dose required for 1-log10 reduction in […] per kidney administered intraperitoneally every 24 hrs up to 4 days measured per 24 hrs; assay type: functional
In short: (§2)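 Neutropenic mice (cyclophosphamide sc on days −4, −1 and +2) were infected iv 2 h before therapy. Five total doses from 0.078 to 20 mg/kg/24 h were given ip q24h for 4 days, three mice per regimen. Kidney CFU were measured at the end of therapy. Static and 1-log-kill doses were derived from a Hill sigmoid dose-effect fit.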

Nakaseomyces glabratus [7] = assay: Antifungal activity against Candida glabrata 37661 assessed as partial growth inhibition after 24 hrs by CLSI end point method; assay type: functional; details: Nakaseomyces glabratus, 37661, 24 h; in short: as §1
Candida albicans [8] = assay: Antifungal activity against Candida albicans K-1 infected in neutropenic ICR/Swiss mouse candidiasis model assessed as dose required to maintain […] of 3.90 +/- 0.15 log10CFU per kidney administered intraperitoneally every 24 hrs up to 4 days measured per 96 hrs; assay type: functional
In short: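 Neutropenic mice were infected iv with C. albicans K-1 2 h before therapy. Total doses of 1.25, 5, 20, 80 and 320 mg/kg/96 h were split into 1, 2, 4 or 6 ip doses (q96h, q48h, q24h, q16h), three mice per regimen. Effect is the log10 CFU/kidney relative to untreated controls at 96 h. Static and 1-log doses were taken from a Hill model fit.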

Candida albicans [9] = assay: Antifungal activity against Candida albicans K-1 assessed as complete growth inhibition after 24 hrs by CLSI end point method; assay type: functional; details: K-1, 24 h
In short: (§3)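 CLSI M27-A2 broth dilution. Two end points read against the drug-free control well: partial inhibition (CLSI end point) and complete inhibition. Run in duplicate on four separate occasions; value is the mean. Drug stock in DMSO, diluted in 0.9% NaCl.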

Candida albicans [10] = assay: Antifungal activity against Candida albicans 98-17 assessed as partial growth inhibition after 24 hrs by CLSI end point method; assay type: functional; details: 98-17, 24 h; in short: as §3
Candida albicans [11] = assay: Antifungal activity against Candida albicans 580 infected in neutropenic ICR/Swiss mouse candidiasis model assessed as dose required to maintain […] of 3.81 +/- 0.33 log10CFU per kidney administered intraperitoneally every 24 hrs up to 4 days measured per 24 hrs; assay type: functional; in short: as §2
Serum = assay: Fraction unbound in Candida glabrata 5376-infected neutropenic ICR/Swiss mouse serum at 5 mg/kg, ip administered 2 hrs postinfection as single dose; assay type: ADME, organism-based; parameters: dose 5 mg/kg, route intraperitoneal; details: in vivo
Nakaseomyces glabratus [12] = assay: Antifungal activity against Candida glabrata 5376 infected in neutropenic ICR/Swiss mouse candidiasis model assessed as prolongation of fungal growth suppression at 1.25 mg/kg, ip administered 2 hrs postinfection as single dose by time-kill assay; assay type: functional; details: route intraperitoneal
In short: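 Single ip dose of 1.25, 5 or 20 mg/kg given 2 h after iv infection of neutropenic mice. Groups of 3 treated and 3 control mice sampled at 1–24 h intervals over 96 h. Kidney homogenates plated on SDA, 24 h at 35°C. PAFE = time for treated burden to rise 1 log10 CFU/kidney after serum level fell below MIC, minus the same time in controls.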

Nakaseomyces glabratus [13] = assay: Antifungal activity against Candida glabrata 513 infected in neutropenic ICR/Swiss mouse candidiasis model assessed as fungal count per kidney administered 2 hrs postinfection measured up to 48 hrs; assay type: functional
In short: (§4)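 Female ICR/Swiss mice (23–27 g) made neutropenic with cyclophosphamide s.c. (150 mg/kg day −4, 100 mg/kg day −1, 100 mg/kg day +2). Infected by tail vein with 0.1 ml inoculum (~6.1 log10 CFU/ml). Kidneys of untreated mice were homogenised and plated on SDA for 24 h at 35°C. Growth over 48 h is given as log10 CFU/kidney.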

Nakaseomyces glabratus [14] = assay: Antifungal activity against Candida glabrata 33616 infected in neutropenic ICR/Swiss mouse candidiasis model assessed as fungal count per kidney administered 2 hrs postinfection measured up to 48 hrs; assay type: functional; in short: as §4
Candida albicans [15] = assay: Antifungal activity against Candida albicans 98-210 assessed as partial growth inhibition after 24 hrs by CLSI end point method; assay type: functional; details: 98-210, 24 h; in short: as §3

CCCCCOc1ccc(-c2ccc(-c3ccc(C(=O)N[C@H]4C[C@@H](O)[C@@H](O)NC(=O)[C@@H]5[C@@H](O)[C@@H](C)CN5C(=O)[C@H]([C@@H](C)O)NC(=O)[C@H]([C@H](O)[C@@H](O)c5ccc(O)cc5)NC(=O)[C@@H]5C[C@@H](O)CN5C(=O)[C@H]([C@@H](C)O)NC4=O)cc3)cc2)cc1 [ANIDULAFUNGIN] ({pTerphenylCO(4''-OnC5H11)}-[Orn(4R-OH,5R-OH)]T[Hyp][hTyr(3S-OH,4S-OH)]T[Pro(3S-OH,4S-Me)]; lactam 1-C)
Activity (Candida albicans [1]): Active | Cmax (Mus musculus): 24000 ng/mL | Activity (Nakaseomyces glabratus [2]): Active | Activity (Nakaseomyces glabratus [3]): 16.6 mg/kg | Activity (Nakaseomyces glabratus [4]): 9.06 mg/kg | MIC (Nakaseomyces glabratus [5]): 0.25 µg/mL (≈ 0.219 µM) | Activity (Candida albicans [6]): 1.95 mg/kg | MIC (Nakaseomyces glabratus [7]): 2 µg/mL (≈ 1.75 µM) | Activity (Candida albicans [8]): 5 mg/kg | MIC (Candida albicans [9]): 0.12 µg/mL (≈ 0.105 µM) | MIC (Candida albicans [10]): 0.03 µg/mL (≈ 0.0263 µM) | Activity (Candida albicans [11]): 0.94 mg/kg | Fu (Serum): 1% | Activity (Nakaseomyces glabratus [12]): 19 h | log10cfu (Nakaseomyces glabratus [13]): 2.43 | log10cfu (Nakaseomyces glabratus [14]): 1.81 | MIC (Candida albicans [15]): 0.015 µg/mL (≈ 0.0132 µM)
